Laboratory results: EPA's CvTdb concentration-time database

Legend:
rat = experiment: concentration in blood after dosing; conditions: duration: 4 hr
human [1] = experiment: concentration in expired air after dosing; negative times count back from the end of exposure; conditions: dosed: dichloromethane, inhalation, duration: 6 hr, male
Procedure, shortened: (§1)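 Concentration-versus-time or amount-versus-time points were compiled from published in vivo toxicokinetic studies and from two structured collections. The studies were found by PubMed searching, classifier screening and manual review. Points were mostly digitised from plot screenshots with WebPlotDigitizer, otherwise copied from tables, and kept in the reported units. Dose, route, subject details and medium were curated by hand from each paper, and sampling and analytical methods follow each source and were often unreported.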

mouse [2] = experiment: concentration in liver after dosing; conditions: dosed: dichloromethane, iv, male, B6C3F1
Procedure, shortened: as §1

mouse [3] = experiment: concentration in lung after dosing; conditions: dosed: dichloromethane, iv, male, B6C3F1
Procedure, shortened: as §1

mouse [4] = experiment: concentration in body after dosing; conditions: dosed: dichloromethane, iv, male, B6C3F1
Procedure, shortened: as §1

mouse [5] = experiment: concentration in kidney after dosing; conditions: dosed: dichloromethane, iv, male, B6C3F1
Procedure, shortened: as §1

human [6] = experiment: concentration in blood after dosing; negative times count back from the end of exposure; conditions: dosed: dichloromethane, inhalation, duration: 6 hr, male
Procedure, shortened: as §1

`CCCCCCCCCC` [decane] gave a concentration in blood (rat; 5.5 min, dosed: decane, 1200 ppm, inhalation) of 4.98 µg/g, a concentration in blood (rat; 335 s, dosed: decane, 1200 ppm, inhalation) of 6.97 µg/g and a concentration in blood (rat; 338 s, dosed: decane, 1200 ppm, inhalation) of 8.67 µg/g. The concentration in blood (rat; 0.51 h, dosed: decane, 1200 ppm, inhalation) was 0.855 µg/g, the concentration in blood (rat; 0.5118 h, dosed: decane, 1200 ppm, inhalation) was 1.32 µg/g and the concentration in blood (rat; 0.5126 h, dosed: decane, 1200 ppm, inhalation) was 1.61 µg/g. For the same molecule, the concentration in blood (rat; 0.5141 h, dosed: decane, 1200 ppm, inhalation) was 0.232 µg/g, the concentration in blood (rat; 1.018 h, dosed: decane, 1200 ppm, inhalation) was 0.402 µg/g and the concentration in blood (rat; 1.021 h, dosed: decane, 1200 ppm, inhalation) was 0.836 µg/g. For the same molecule, the concentration in blood (rat; 1.022 h, dosed: decane, 1200 ppm, inhalation) was 1.06 µg/g, the concentration in blood (rat; 1.023 h, dosed: decane, 1200 ppm, inhalation) was 1.4 µg/g and the concentration in blood (rat; 2.003 h, dosed: decane, 1200 ppm, inhalation) was 0.669 µg/g. The concentration in blood (rat; 2.007 h, dosed: decane, 1200 ppm, inhalation) was 0.196 µg/g, the concentration in blood (rat; 2.01 h, dosed: decane, 1200 ppm, inhalation) was 0.37 µg/g and the concentration in blood (rat; 2.011 h, dosed: decane, 1200 ppm, inhalation) was 0.451 µg/g. The concentration in blood (rat; 3.997 h, dosed: decane, 1200 ppm, inhalation) was 0.455 µg/g, the concentration in blood (rat; 4.002 h, dosed: decane, 1200 ppm, inhalation) was 0.176 µg/g and the concentration in blood (rat; 4.003 h, dosed: decane, 1200 ppm, inhalation) was 0.21 µg/g.
In the case of `BrCBr` [dibromomethane], the concentration in blood (rat; 0.4941 h, dosed: dibromomethane, 500 ppm, dermal, male, Fischer-344) is reported as 0.965 µg/mL, the concentration in blood (rat; 0.5004 h, dosed: dibromomethane, 5000 ppm, dermal, male, Fischer-344) is reported as 8.99 µg/mL and the concentration in blood (rat; 0.5042 h, dosed: dibromomethane, 10000 ppm, dermal, male, Fischer-344) is reported as 34.2 µg/mL. It also gave a concentration in blood (rat; 0.5051 h, dosed: dibromomethane, 1000 ppm, dermal, male, Fischer-344) of 1.17 µg/mL, a concentration in blood (rat; 0.9982 h, dosed: dibromomethane, 500 ppm, dermal, male, Fischer-344) of 1.28 µg/mL and a concentration in blood (rat; 0.9999 h, dosed: dibromomethane, 5000 ppm, dermal, male, Fischer-344) of 14.7 µg/mL. For the same molecule, the concentration in blood (rat; 1.004 h, dosed: dibromomethane, 10000 ppm, dermal, male, Fischer-344) was 55.2 µg/mL, the concentration in blood (rat; 1.005 h, dosed: dibromomethane, 1000 ppm, dermal, male, Fischer-344) was 2.09 µg/mL and the concentration in blood (rat; 2.005 h, dosed: dibromomethane, 500 ppm, dermal, male, Fischer-344) was 1.29 µg/mL. For the same molecule, the concentration in blood (rat; 2.007 h, dosed: dibromomethane, 1000 ppm, dermal, male, Fischer-344) was 2.72 µg/mL, the concentration in blood (rat; 2.011 h, dosed: dibromomethane, 10000 ppm, dermal, male, Fischer-344) was 90.1 µg/mL and the concentration in blood (rat; 2.014 h, dosed: dibromomethane, 5000 ppm, dermal, male, Fischer-344) was 30 µg/mL. The concentration in blood (rat; 2.998 h, dosed: dibromomethane, 1000 ppm, dermal, male, Fischer-344) was 3.02 µg/mL, the concentration in blood (rat; 2.998 h, dosed: dibromomethane, 10000 ppm, dermal, male, Fischer-344) was 120 µg/mL and the concentration in blood (rat; 3 h, dosed: dibromomethane, 500 ppm, dermal, male, Fischer-344) was 1.15 µg/mL. It also gave a concentration in blood (rat; 3.005 h, dosed: dibromomethane, 5000 ppm, dermal, male, Fischer-344) of 38.2 µg/mL, a concentration in blood (rat; 4.005 h, dosed: dibromomethane, 1000 ppm, dermal, male, Fischer-344) of 3.13 µg/mL and a concentration in blood (rat; 4.005 h, dosed: dibromomethane, 10000 ppm, dermal, male, Fischer-344) of 142 µg/mL. It also gave a concentration in blood (rat; 4.007 h, dosed: dibromomethane, 500 ppm, dermal, male, Fischer-344) of 1.28 µg/mL and a concentration in blood (rat; 4.017 h, dosed: dibromomethane, 5000 ppm, dermal, male, Fischer-344) of 44.9 µg/mL.
For `ClCCl` [dichloromethane], the “concentration in expired air” value (human [1]; 0.083 h, 100 ppm) was 12.1 ppm, the “concentration in expired air” value (human [1]; 0.083 h, 350 ppm) was 81.3 ppm and the “concentration in expired air” value (human [1]; 0.25 h, 100 ppm) was 8.5 ppm. For the same molecule, the “concentration in expired air” value (human [1]; 0.25 h, 350 ppm) was 58.9 ppm, the “concentration in expired air” value (human [1]; 0.5 h, 100 ppm) was 6.7 ppm and the “concentration in expired air” value (human [1]; 0.5 h, 350 ppm) was 38.7 ppm. For the same molecule, the “concentration in expired air” value (human [1]; 1 h, 100 ppm) was 4.2 ppm, the “concentration in expired air” value (human [1]; 1 h, 350 ppm) was 25.1 ppm and the “concentration in expired air” value (human [1]; 1.5 h, 100 ppm) was 2.7 ppm. For the same molecule, the “concentration in expired air” value (human [1]; 1.5 h, 350 ppm) was 17.7 ppm, the “concentration in expired air” value (human [1]; 2 h, 100 ppm) was 2.6 ppm and the “concentration in expired air” value (human [1]; 2 h, 350 ppm) was 14.9 ppm. For the same molecule, the “concentration in expired air” value (human [1]; 3 h, 100 ppm) was 1.8 ppm, the “concentration in expired air” value (human [1]; 3 h, 350 ppm) was 10.3 ppm and the “concentration in expired air” value (human [1]; 4 h, 100 ppm) was 1.4 ppm. For the same molecule, the “concentration in expired air” value (human [1]; 4 h, 350 ppm) was 8.3 ppm, the “concentration in expired air” value (human [1]; 6 h, 350 ppm) was 4.5 ppm and the “concentration in expired air” value (human [1]; 8 h, 350 ppm) was 3.2 ppm. The “concentration in expired air” value (human [1]; 16 h, 350 ppm) was 1.3 ppm, the “concentration in expired air” value (human [1]; -36 s, 100 ppm, during exposure) was 45.7 ppm and the “concentration in expired air” value (human [1]; -36 s, 350 ppm, during exposure) was 202 ppm. The “concentration in expired air” value (human [1]; -1 h, 100 ppm, during exposure) was 43.3 ppm, the “concentration in expired air” value (human [1]; -1 h, 350 ppm, during exposure) was 192 ppm and the “concentration in expired air” value (human [1]; -2 h, 100 ppm, during exposure) was 42.8 ppm. For the same molecule, the “concentration in expired air” value (human [1]; -2 h, 350 ppm, during exposure) was 190 ppm, the “concentration in expired air” value (human [1]; -3 h, 100 ppm, during exposure) was 41.8 ppm and the “concentration in expired air” value (human [1]; -3 h, 350 ppm, during exposure) was 192 ppm. The “concentration in expired air” value (human [1]; -4 h, 100 ppm, during exposure) was 41.2 ppm, the “concentration in expired air” value (human [1]; -4 h, 350 ppm, during exposure) was 176 ppm and the “concentration in expired air” value (human [1]; -4.5 h, 100 ppm, during exposure) was 40.4 ppm. For the same molecule, the “concentration in expired air” value (human [1]; -4.5 h, 350 ppm, during exposure) was 165 ppm, the “concentration in expired air” value (human [1]; -5 h, 100 ppm, during exposure) was 39.4 ppm and the “concentration in expired air” value (human [1]; -5 h, 350 ppm, during exposure) was 155 ppm. The “concentration in expired air” value (human [1]; -5.5 h, 100 ppm, during exposure) was 36.4 ppm, the “concentration in expired air” value (human [1]; -5.5 h, 350 ppm, during exposure) was 141 ppm and the “concentration in expired air” value (human [1]; -5.75 h, 100 ppm, during exposure) was 34.6 ppm. For the same molecule, the “concentration in expired air” value (human [1]; -5.75 h, 350 ppm, during exposure) was 126 ppm, the concentration in liver (mouse [2]; 20 min, 10 mg/kg) was 3.45 µg/g and the concentration in liver (mouse [2]; 20 min, 50 mg/kg) was 21.6 µg/g. It also gave a concentration in liver (mouse [2]; 40 min, 10 mg/kg) of 3.57 µg/g, a concentration in liver (mouse [2]; 40 min, 50 mg/kg) of 15.9 µg/g and a concentration in liver (mouse [2]; 1 h, 10 mg/kg) of 4.11 µg/g. For the same molecule, the concentration in liver (mouse [2]; 1 h, 50 mg/kg) was 15.4 µg/g, the concentration in liver (mouse [2]; 3 h, 10 mg/kg) was 2.56 µg/g and the concentration in liver (mouse [2]; 3 h, 50 mg/kg) was 7.81 µg/g. It also gave a concentration in liver (mouse [2]; 4 h, 10 mg/kg) of 1.29 µg/g, a concentration in liver (mouse [2]; 4 h, 50 mg/kg) of 7.12 µg/g and a concentration in lung (mouse [3]; 20 min, 10 mg/kg) of 1.71 µg/g. It also gave a concentration in lung (mouse [3]; 20 min, 50 mg/kg) of 6.19 µg/g, a concentration in lung (mouse [3]; 40 min, 10 mg/kg) of 3.57 µg/g and a concentration in lung (mouse [3]; 40 min, 50 mg/kg) of 3.98 µg/g. The concentration in lung (mouse [3]; 1 h, 10 mg/kg) was 4.11 µg/g, the concentration in lung (mouse [3]; 1 h, 50 mg/kg) was 2.96 µg/g and the concentration in lung (mouse [3]; 3 h, 10 mg/kg) was 2.56 µg/g. For the same molecule, the concentration in lung (mouse [3]; 3 h, 50 mg/kg) was 1.54 µg/g, the concentration in lung (mouse [3]; 4 h, 10 mg/kg) was 1.29 µg/g and the concentration in lung (mouse [3]; 4 h, 50 mg/kg) was 1.23 µg/g. It also gave a concentration in body (mouse [4]; 20 min, 10 mg/kg) of 1.3 µg/g, a concentration in body (mouse [4]; 20 min, 50 mg/kg) of 1.16 µg/g and a concentration in body (mouse [4]; 40 min, 10 mg/kg) of 0.076 µg/g. It also gave a concentration in body (mouse [4]; 40 min, 50 mg/kg) of 0.076 µg/g, a concentration in body (mouse [4]; 1 h, 10 mg/kg) of 0.14 µg/g and a concentration in body (mouse [4]; 1 h, 50 mg/kg) of 0.14 µg/g. The concentration in body (mouse [4]; 3 h, 50 mg/kg) was 0.028 µg/g, the concentration in body (mouse [4]; 4 h, 50 mg/kg) was 0.018 µg/g and the concentration in kidney (mouse [5]; 20 min, 10 mg/kg) was 1.86 µg/g. It also gave a concentration in kidney (mouse [5]; 20 min, 50 mg/kg) of 3.7 µg/g, a concentration in kidney (mouse [5]; 40 min, 10 mg/kg) of 1.56 µg/g and a concentration in kidney (mouse [5]; 40 min, 50 mg/kg) of 5.31 µg/g. For the same molecule, the concentration in kidney (mouse [5]; 1 h, 10 mg/kg) was 1.99 µg/g, the concentration in kidney (mouse [5]; 1 h, 50 mg/kg) was 3.82 µg/g and the concentration in kidney (mouse [5]; 3 h, 10 mg/kg) was 1.31 µg/g. The concentration in kidney (mouse [5]; 3 h, 50 mg/kg) was 2.17 µg/g, the concentration in kidney (mouse [5]; 4 h, 10 mg/kg) was 0.78 µg/g and the concentration in kidney (mouse [5]; 4 h, 50 mg/kg) was 1.74 µg/g. It also gave a concentration in blood (human [6]; 1 h, 100 ppm) of 0.15 µg/mL, a concentration in blood (human [6]; 1 h, 350 ppm) of 0.91 µg/mL and a concentration in blood (human [6]; 6 h, 100 ppm) of 0.062 µg/mL. It also gave a concentration in blood (human [6]; 6 h, 350 ppm) of 0.34 µg/mL, a concentration in blood (human [6]; 16 h, 100 ppm) of 0.012 µg/mL and a concentration in blood (human [6]; 16 h, 350 ppm) of 0.077 µg/mL. The concentration in blood (human [6]; 24 h, 350 ppm) was 0.036 µg/mL, the concentration in blood (human [6]; -1 h, 100 ppm, during exposure) was 1.05 µg/mL and the concentration in blood (human [6]; -1 h, 350 ppm, during exposure) was 5.86 µg/mL. It also gave a concentration in blood (human [6]; -3 h, 100 ppm, during exposure) of 1.11 µg/mL, a concentration in blood (human [6]; -3 h, 350 ppm, during exposure) of 5.92 µg/mL and a concentration in blood (human [6]; -6 h, 100 ppm, during exposure) of 0.005 µg/mL. For the same molecule, the concentration in blood (human [6]; -6 h, 350 ppm, during exposure) was 0.016 µg/mL.
